# Laboratory results reported in ChEMBL document CHEMBL3862011, “Neuroprotective effects of benzyloxy substituted small molecule monoamine oxidase B inhibitors in Parkinson's disease” (Bioorg Med Chem, 2016).
# Active and inactive are the calls of the source. No cut-off for these calls is given here.
# What was measured:
# PC-12 [1] = experiment: Neuroprotective activity against 6-OHDA-induced toxicity in rat PC12 cells assessed as increase in cell survival preincubated for 24 hrs followed by 6-OHDA addition measured after 24 hrs by MTT assay; type: functional, cell-based
# Outline: (§1)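 PC12 cells in RPMI-1640 with 10% FBS were seeded at 5×10^3 cells/well. After 24 h, compounds at 20 μM were added for 24 h at 37 °C, followed by 6-OHDA (40 μM) or rotenone (1 μM) for 24 h. Viability by MTT (570 nm, reference 630 nm), expressed as percent of untreated control. […] Mean ± SEM.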
# PC-12 [2] = experiment: Neuroprotective activity against 6-OHDA-induced apoptosis in rat PC12 cells assessed as early apoptotic cells at 20 uM after 24 hrs by 7-AAD/annexin V APC staining-based flow cytometric method (reference value: 42.1%); type: functional
# PC-12 [3] = experiment: Neuroprotective activity against rotenone-induced apoptosis in rat PC12 cells assessed as late apoptotic cells at 10 uM after 24 hrs by 7-AAD/annexin V APC staining-based flow cytometric method (reference value: 9.9%); type: functional
# PC-12 [4] = experiment: Neuroprotective activity against rotenone-induced apoptosis in rat PC12 cells assessed as necrotic cells at 10 uM after 24 hrs by 7-AAD/annexin V APC staining-based flow cytometric method (reference value: 48.6%); type: functional
# [5] = Neuroprotective activity against 6-OHDA-induced toxicity in rat PC12 cells assessed as cell survival at 20 uM preincubated for 24 hrs followed by 6-OHDA addition measured after 24 hrs by MTT assay relative to control; type: functional; conditions: PC-12, read-out: Survival
# Outline: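 PC12 cells seeded 5×10^3/well, after 24 h given compound at 20 μM for 24 h at 37 °C, then exposed to 6-OHDA (40 μM) or rotenone (1 μM) for 24 h. […] Mean ± SEM of three independent experiments.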
# PC-12 [6] = experiment: Neuroprotective activity against rotenone-induced apoptosis in rat PC12 cells at 20 uM preincubated for 24 hrs followed by rotenone addition measured after 24 hrs by 7-AAD/annexin V APC staining-based flow cytometric method; type: functional, cell-based
# Mus musculus [7] = experiment: Acute toxicity in Kunming mouse assessed as reduction in body weight at 2000 mg/kg measured for 14 days; type: organism-based; conditions: in vivo, 336 h
# Outline: (§2)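 Kunming mice (20 ± 2 g), 10 per group, vehicle control group; fasted overnight, single oral dose in 0.5% CMC-Na suspension. Observed continuously for 4 h, intermittently to 24 h, then occasionally to day 14 for behaviour, mortality, food and water intake and body weight; sacrificed under ether on day 14.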
# PC-12 [8] = experiment: Neuroprotective activity against rotenone-induced apoptosis in rat PC12 cells assessed as decrease in nuclear condensation at 20 uM after 24 hrs by Hoechst 33258 staining-based fluorescent inverted microscopic method; type: functional, cell-based
# Outline: (§3)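 PC12 cells exposed to 6-OHDA or rotenone with test treatment were stained with Hoechst 33258 for 30 min, mounted on glass slides under cover slips, and examined by fluorescent inverted microscopy.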
# PC-12 [9] = experiment: Neuroprotective activity against 6-OHDA-induced toxicity in rat PC12 cells assessed as increase in cell viability after 24 hrs by phase-contrast microscopic method; type: functional, cell-based
# Outline: (§4)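 PC12 cells were exposed to 5-40 μM test compound together with 40 μM 6-OHDA or 1 μM rotenone for 24 h. Viability was judged from phase-contrast images against untreated controls.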
# PC-12 [10] = experiment: Neuroprotective activity against rotenone-induced apoptosis in rat PC12 cells assessed as viable cells at 40 uM after 24 hrs by 7-AAD/annexin V APC staining-based flow cytometric method (reference value: 39.3%); type: functional; conditions: PC-12, 24 h, read-out: Activity
# PC-12 [11] = experiment: Neuroprotective activity against 6-OHDA-induced apoptosis in rat PC12 cells assessed as decrease in nuclear condensation at 20 uM after 24 hrs by Hoechst 33258 staining-based fluorescent inverted microscopic method; type: functional, cell-based; outline: as §3
# PC-12 [12] = experiment: Neuroprotective activity against rotenone-induced apoptosis in rat PC12 cells assessed as necrotic cells at 20 uM after 24 hrs by 7-AAD/annexin V APC staining-based flow cytometric method (reference value: 48.6%); type: functional
# PC-12 [13] = experiment: Neuroprotective activity against rotenone-induced toxicity in rat PC12 cells assessed as increase in cell survival preincubated for 24 hrs followed by rotenone addition measured after 24 hrs by MTT assay; type: functional, cell-based; outline: as §1
# PC-12 [14] = experiment: Neuroprotective activity against rotenone-induced apoptosis in rat PC12 cells assessed as early apoptotic cells at 5 uM after 24 hrs by 7-AAD/annexin V APC staining-based flow cytometric method (reference value: 2.2%); type: functional
# PC-12 [15] = experiment: Neuroprotective activity against 6-OHDA-induced apoptosis in rat PC12 cells assessed as necrotic cells at 40 uM after 24 hrs by 7-AAD/annexin V APC staining-based flow cytometric method (reference value: 0.6%); type: functional
# PC-12 [16] = experiment: Neuroprotective activity against rotenone-induced apoptosis in rat PC12 cells assessed as viable cells at 5 uM after 24 hrs by 7-AAD/annexin V APC staining-based flow cytometric method (reference value: 39.3%); type: functional; conditions: PC-12, 24 h, read-out: Activity
# PC-12 [17] = experiment: Neuroprotective activity against 6-OHDA-induced apoptosis in rat PC12 cells assessed as necrotic cells at 20 uM after 24 hrs by 7-AAD/annexin V APC staining-based flow cytometric method (reference value: 0.6%); type: functional
# Mus musculus [18] = experiment: Acute toxicity in Kunming mouse assessed as mortality at 2000 mg/kg measured for 14 days; type: organism-based; conditions: in vivo, 336 h; outline: as §2
# PC-12 [19] = experiment: Neuroprotective activity against rotenone-induced apoptosis in rat PC12 cells assessed as early apoptotic cells at 40 uM after 24 hrs by 7-AAD/annexin V APC staining-based flow cytometric method (reference value: 2.2%); type: functional
# PC-12 [20] = experiment: Neuroprotective activity against rotenone-induced toxicity in rat PC12 cells assessed as increase in cell viability after 24 hrs by phase-contrast microscopic method; type: functional, cell-based; outline: as §4
# PC-12 [21] = experiment: Neuroprotective activity against rotenone-induced apoptosis in rat PC12 cells assessed as decrease in nuclear fragmentation at 20 uM after 24 hrs by Hoechst 33258 staining-based fluorescent inverted microscopic method; type: functional, cell-based; outline: as §3
# PC-12 [22] = experiment: Neuroprotective activity against rotenone-induced apoptosis in rat PC12 cells assessed as late apoptotic cells at 5 uM after 24 hrs by 7-AAD/annexin V APC staining-based flow cytometric method (reference value: 9.9%); type: functional
# PC-12 [23] = experiment: Neuroprotective activity against rotenone-induced apoptosis in rat PC12 cells assessed as necrotic cells at 40 uM after 24 hrs by 7-AAD/annexin V APC staining-based flow cytometric method (reference value: 48.6%); type: functional
# PC-12 [24] = experiment: Neuroprotective activity against 6-OHDA-induced reactive oxygen species accumulation in rat PC12 cells after 24 hrs by DCFH-DA probe-based flow cytometric method; type: functional, cell-based
# Outline: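 PC12 cells were seeded at 2×10^5 cells/well in six-well plates and cultured with or without various concentrations of test samples for 24 h. After washing, they were loaded with DCFH-DA for 30 min at 37 °C in the dark, washed and harvested. DCF fluorescence read by flow cytometry (ex 488/em 525 nm), reported as mean fluorescence intensity.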
# PC-12 [25] = experiment: Neuroprotective activity against 6-OHDA-induced apoptosis in rat PC12 cells assessed as viable cells at 5 uM after 24 hrs by 7-AAD/annexin V APC staining-based flow cytometric method (reference value: […]); type: functional; conditions: PC-12, 24 h, read-out: Activity
# PC-12 [26] = experiment: Neuroprotective activity against 6-OHDA-induced apoptosis in rat PC12 cells assessed as late apoptotic cells at 20 uM after 24 hrs by 7-AAD/annexin V APC staining-based flow cytometric method (reference value: 4.4%); type: functional
compound,measurement,setting,value
O=C1CCOc2cc(OCc3ccc(F)cc3)ccc21,Activity,PC-12 [1],Dose-dependent effect
same,Activity,PC-12 [2],10.8%
same,Activity,PC-12 [3],16.1%
same,Activity,PC-12 [4],30.8%
same,viability at 20 µM,[5],134%
same,Activity,PC-12 [6],Dose-dependent effect
same,Activity,Mus musculus [7],Non-Toxic
same,Activity,PC-12 [8],Active
same,Activity,PC-12 [9],Dose-dependent effect
same,viability at 40 µM,PC-12 [10],62.1%
same,Activity,PC-12 [11],Active
same,Activity,PC-12 [12],30.2%
same,Activity,PC-12 [13],Dose-dependent effect
same,Activity,PC-12 [14],3.3%
same,Activity,PC-12 [15],1.9%
same,viability at 5 µM,PC-12 [16],54.2%
same,Activity,PC-12 [17],1.1%
same,Activity,Mus musculus [18],Non-Toxic
same,Activity,PC-12 [19],2.9%
same,Activity,PC-12 [20],Dose-dependent effect
same,Activity,PC-12 [21],Active
same,Activity,PC-12 [22],9.3%
same,Activity,PC-12 [23],25.8%
same,Activity,PC-12 [24],Dose-dependent effect
same,viability at 5 µM,PC-12 [25],69.3%
same,Activity,PC-12 [26],0.3%
